Reference: ChEMBL document CHEMBL1152452, “Modifications incorporated in CpG motifs of oligodeoxynucleotides lead to antagonist activity of toll-like receptors 7 and 9” (2009)
Each block holds one molecule with its values, some of them ahead of it. The source made the active and inactive calls. The rule behind the calls is not given here.

What was measured:
[1] = biological target: T1, Toll-like receptor 9 (Mus musculus) (UniProt Q9EQU3); test: Activation of mouse TLR9 expressed in HEK293 cells assessed as NF-kappaB level at 0.3 ug/mL after 18 hrs by reporter gene assay; assay type: cell-based
T1 sequence (whole entry): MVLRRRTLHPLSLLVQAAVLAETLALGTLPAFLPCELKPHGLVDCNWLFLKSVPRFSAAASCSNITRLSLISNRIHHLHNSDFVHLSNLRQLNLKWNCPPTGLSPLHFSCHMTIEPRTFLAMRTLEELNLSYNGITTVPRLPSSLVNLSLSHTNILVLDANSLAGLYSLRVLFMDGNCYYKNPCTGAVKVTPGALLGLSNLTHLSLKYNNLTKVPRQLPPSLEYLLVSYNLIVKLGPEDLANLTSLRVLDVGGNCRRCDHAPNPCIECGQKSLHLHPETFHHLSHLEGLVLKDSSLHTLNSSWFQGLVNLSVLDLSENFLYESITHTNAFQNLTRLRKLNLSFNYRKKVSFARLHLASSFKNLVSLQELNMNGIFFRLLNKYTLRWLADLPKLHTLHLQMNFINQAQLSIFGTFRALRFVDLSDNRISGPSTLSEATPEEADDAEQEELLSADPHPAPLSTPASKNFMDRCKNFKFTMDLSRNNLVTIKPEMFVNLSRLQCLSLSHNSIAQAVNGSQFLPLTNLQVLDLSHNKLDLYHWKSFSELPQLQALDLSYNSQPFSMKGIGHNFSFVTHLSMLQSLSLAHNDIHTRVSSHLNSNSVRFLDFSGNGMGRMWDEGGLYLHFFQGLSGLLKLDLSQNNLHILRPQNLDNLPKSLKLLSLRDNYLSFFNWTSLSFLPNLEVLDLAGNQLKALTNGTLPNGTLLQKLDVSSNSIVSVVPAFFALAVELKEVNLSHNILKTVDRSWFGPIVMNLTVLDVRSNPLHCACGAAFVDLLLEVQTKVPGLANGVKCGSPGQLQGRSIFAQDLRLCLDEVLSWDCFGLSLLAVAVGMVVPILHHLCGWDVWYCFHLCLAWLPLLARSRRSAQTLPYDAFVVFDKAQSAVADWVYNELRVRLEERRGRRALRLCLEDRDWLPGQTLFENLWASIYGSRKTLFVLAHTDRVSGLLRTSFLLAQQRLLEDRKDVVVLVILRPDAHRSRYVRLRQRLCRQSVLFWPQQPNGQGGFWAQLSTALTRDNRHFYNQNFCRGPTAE
How it was run: (§1)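 HEK293 cells stably expressing mouse TLR9 were transiently transfected with a SEAP reporter for 6 h, then stimulated with ODN at 0.1, 0.3 or 1 μg/mL for 18 h. Reporter expression is given as fold change in NF-κB activity over medium. Representative of two independent experiments.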

Mus musculus [2] = test: Immunostimulatory activity in C57BL/6 mouse assessed as induction of MCP1 level in serum at 2 mg/kg, sc after 2 hrs by Luminex multiplex assay; assay type: functional, organism-based; parameters: dose 2 mg/kg
How it was run: (§2)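 Female C57BL/6 mice, 5–6 weeks old, n = 3, received a single 2 mg/kg subcutaneous ODN injection in the right flank. Blood was taken by retro-orbital bleeding 2 h later. Naive mice served as baseline. Representative of three experiments.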

Mus musculus [3] = test: Immunostimulatory activity in C57BL/6 mouse assessed as inhibition of 5'-CTATCTGACGTTCTCTGT-3'-induced KC production in serum at 2 mg/kg, sc administered 24 hrs prior to 5'-CTATCTGACGTTCTCTGT-3' challenge measured after 2 hrs by Luminex multiplex assay; assay type: functional, organism-based; parameters: dose 2 mg/kg
How it was run: (§3)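 C57BL/6 mice received 2 mg/kg ODN sc in one flank. After 24 h, the TLR9 agonist ODN was given at 0.5 mg/kg sc in the opposite flank. Blood was drawn 2 h later and serum cytokines/chemokines were quantified by Luminex multiplex assay. Percent inhibition was taken against the agonist alone. Representative of three experiments.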

Mus musculus [4] = test: Immunostimulatory activity in C57BL/6 mouse assessed as induction of IL10 level in serum at 2 mg/kg, sc after 2 hrs by Luminex multiplex assay; assay type: functional, organism-based; parameters: dose 2 mg/kg; how it was run: as §2
J774 = test: Activation of NF-kappaB in mouse J774 cells at 2.5 ug/ml after 1 hr by EMSA; assay type: cell-based
How it was run: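 Murine J774 macrophages in DMEM with 10% FBS and antibiotics, plated at 5×10^6 cells/well. ODNs were given alone or together for 1 h. For inhibition, the agonist ODN at 0.5 μg/mL was co-incubated with the modified ODN at 2.5 μg/mL. Nuclear extracts were resolved by EMSA on native polyacrylamide gels and read by autoradiography.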

Splenocyte [5] = test: Inhibition of 5'-CTATCTGACGTTCTCTGT-3'-induced IL12 secretion in C57BL/6 mouse splenocytes after 24 hrs by sandwich ELISA; assay type: functional, cell-based
How it was run: (§4)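 Splenocytes from 5–8-week C57BL/6 mice, 5 × 10^6 cells/mL in RPMI complete medium, were co-incubated with the TLR9 agonist ODN (1 µg/mL) plus test ODN at 1 or 4 µg/mL, or over a concentration series, at 37 °C for 24 h. Supernatant IL-12 or IL-6 was measured by sandwich ELISA. Runs were done in duplicate, with three independent experiments.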

[6] = biological target: T1, Toll-like receptor 9 (Mus musculus); test: Activation of mouse TLR9 expressed in HEK293 cells assessed as NF-kappaB level at 0.1 ug/mL after 18 hrs by reporter gene assay; assay type: cell-based; how it was run: as §1
Splenocyte [7] = test: Inhibition of 5'-CTATCTGACGTTCTCTGT-3'-induced IL6 secretion in C57BL/6 mouse splenocytes after 24 hrs by sandwich ELISA; assay type: functional, cell-based; how it was run: as §4
Mus musculus [8] = test: Immunostimulatory activity in C57BL/6 mouse assessed as inhibition of 5'-CTATCTGACGTTCTCTGT-3'-induced TNFalpha production in serum at 2 mg/kg, sc administered 24 hrs prior to 5'-CTATCTGACGTTCTCTGT-3' challenge measured after 2 hrs by Luminex multiplex assay; assay type: functional, organism-based; parameters: dose 2 mg/kg; how it was run: as §3
Mus musculus [9] = test: Immunostimulatory activity in C57BL/6 mouse assessed as inhibition of 5'-CTATCTGACGTTCTCTGT-3'-induced MIP-1alpha production in serum at 2 mg/kg, sc administered 24 hrs prior to 5'-CTATCTGACGTTCTCTGT-3' challenge measured after 2 hrs by Luminex multiplex assay; assay type: functional, organism-based; parameters: dose 2 mg/kg; how it was run: as §3
Mus musculus [10] = test: Immunostimulatory activity in C57BL/6 mouse assessed as inhibition of 5'-CTATCTGACGTTCTCTGT-3'-induced IL12 production in serum at 5 mg/kg, sc administered 24 hrs prior to 5'-CTATCTGACGTTCTCTGT-3' challenge measured after 2 hrs by sandwich ELISA; assay type: functional; details: C57BL/6, sc, route subcutaneous
How it was run: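 C57BL/6 mice were pretreated sc in the right flank with 2, 5 or 10 mg/kg ODN. After 24 h, the TLR9 agonist ODN was given at 0.5 mg/kg sc in the left flank. Serum IL-12 was measured by ELISA 2 h later. Representative of two experiments.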

Activity [1]: inactive | Activity [6]: inactive
SMILES: COC1[C@H](n2cc(C)c(N)nc2=O)O[C@H](COP(=O)(S)O[C@H]2C[C@H](n3cnc4c(N)ncnc43)O[C@@H]2COP(=O)(S)O[C@H]2C[C@H](n3cnc4c(=O)[nH]c(N)nc43)O[C@@H]2COP(=O)(S)O[C@H]2C[C@H](n3cc(C)c(=O)[nH]c3=O)O[C@@H]2COP(=O)(S)O[C@H]2C[C@H](n3ccc(N)nc3=O)O[C@@H]2COP(=O)(S)O[C@H]2C[C@H](n3cc(C)c(=O)[nH]c3=O)O[C@@H]2COP(=O)(S)O[C@H]2C[C@H](n3cnc4c(N)ncnc43)O[C@@H]2COP(=O)(S)O[C@H]2C[C@H](n3cc(C)c(=O)[nH]c3=O)O[C@@H]2COP(=O)(S)O[C@H]2C[C@H](n3ccc(N)nc3=O)O[C@@H]2CO)[C@H]1OP(=O)(S)OC[C@H]1O[C@@H](n2cnc3c(=O)[nH]c(N)nc32)C[C@@H]1OP(=O)(S)OC[C@H]1O[C@@H](n2cc(C)c(=O)[nH]c2=O)C[C@@H]1OP(=O)(S)OC[C@H]1O[C@@H](n2cc(C)c(=O)[nH]c2=O)C[C@@H]1OP(=O)(S)OC[C@H]1O[C@@H](n2ccc(N)nc2=O)C[C@@H]1OP(=O)(S)OC[C@H]1O[C@@H](n2cc(C)c(=O)[nH]c2=O)C[C@@H]1OP(=O)(S)OC[C@H]1O[C@@H](n2ccc(N)nc2=O)C[C@@H]1OP(=O)(S)OC[C@H]1O[C@@H](n2cc(C)c(=O)[nH]c2=O)C[C@@H]1OP(=O)(S)OC[C@H]1O[C@@H](n2cnc3c(=O)[nH]c(N)nc32)C[C@@H]1OP(=O)(S)OC[C@H]1O[C@@H](n2cc(C)c(=O)[nH]c2=O)C[C@@H]1O (stereo partly specified)
Activity (Mus musculus [2]): inactive | Activity (Mus musculus [3]): Active | Activity (Mus musculus [4]): inactive | Activity (J774): inactive | Activity (Splenocyte [5]): Dose-dependent effect | Activity (Splenocyte [7]): Dose-dependent effect | Activity (Mus musculus [8]): Active | Activity (Mus musculus [9]): Active

Activity [1]: inactive | Activity [6]: inactive
SMILES: COC1[C@H](n2cnc3c(=O)[nH]c(N)nc32)O[C@H](COP(=O)(S)O[C@H]2C[C@H](n3cc(C)c(N)nc3=O)O[C@@H]2COP(=O)(S)O[C@H]2C[C@H](n3cnc4c(N)ncnc43)O[C@@H]2COP(=O)(S)O[C@H]2C[C@H](n3cnc4c(=O)[nH]c(N)nc43)O[C@@H]2COP(=O)(S)O[C@H]2C[C@H](n3cc(C)c(=O)[nH]c3=O)O[C@@H]2COP(=O)(S)O[C@H]2C[C@H](n3ccc(N)nc3=O)O[C@@H]2COP(=O)(S)O[C@H]2C[C@H](n3cc(C)c(=O)[nH]c3=O)O[C@@H]2COP(=O)(S)O[C@H]2C[C@H](n3cnc4c(N)ncnc43)O[C@@H]2COP(=O)(S)O[C@H]2C[C@H](n3cc(C)c(=O)[nH]c3=O)O[C@@H]2COP(=O)(S)O[C@H]2C[C@H](n3ccc(N)nc3=O)O[C@@H]2CO)[C@H]1OP(=O)(S)OC[C@H]1O[C@@H](n2cc(C)c(=O)[nH]c2=O)C[C@@H]1OP(=O)(S)OC[C@H]1O[C@@H](n2cc(C)c(=O)[nH]c2=O)C[C@@H]1OP(=O)(S)OC[C@H]1O[C@@H](n2ccc(N)nc2=O)C[C@@H]1OP(=O)(S)OC[C@H]1O[C@@H](n2cc(C)c(=O)[nH]c2=O)C[C@@H]1OP(=O)(S)OC[C@H]1O[C@@H](n2ccc(N)nc2=O)C[C@@H]1OP(=O)(S)OC[C@H]1O[C@@H](n2cc(C)c(=O)[nH]c2=O)C[C@@H]1OP(=O)(S)OC[C@H]1O[C@@H](n2cnc3c(=O)[nH]c(N)nc32)C[C@@H]1OP(=O)(S)OC[C@H]1O[C@@H](n2cc(C)c(=O)[nH]c2=O)C[C@@H]1O (stereo partly specified)
Activity (Mus musculus [2]): inactive | Activity (Mus musculus [3]): Active | Activity (Mus musculus [4]): inactive | Activity (J774): inactive | Activity (Splenocyte [5]): Dose-dependent effect | inhibition in vivo at 5 mg/kg (Mus musculus [10]): 66% | Activity (Splenocyte [7]): Dose-dependent effect | Activity (Mus musculus [8]): Active | Activity (Mus musculus [9]): Active
